The text below walks through data of ChEMBL document CHEMBL1138329, “Pharmacokinetic/pharmacodynamic model-guided identification of hypoxia-selective 1,2,4-benzotriazine 1,4-dioxides with antitumor activity: the role of extravascular transport” (J Med Chem, 2007).

Data set [1] relates to HT-29. The experiment in a line: Effect on human HT29 cells under hypoxic conditions assessed as drug level causing 10% clonogenic survival. The data set is classed as functional. The method in brief: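 HT29 suspensions (1 or 2 × 10^6 cells/mL) in serum-free medium were stirred under 5% CO2/95% N2 for 90 min. Drug was added from deoxygenated DMSO stock at a level giving about 10% survival at 1 h, and samples were taken up to 3 h. Clonogenic survival (14 days, methylene blue) was fitted with the HPLC concentration–time data, and the 10% survival exposure was interpolated.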

The nature of data set [2]: Cmax in CD1 mouse at 562 umol/kg, ip. It is filed as ADME, organism-based. On the set-up: dose 562 umol/kg, route intraperitoneal. The following applies: in vivo. The method in brief: (§1)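 Single i.p. dose to CD-1 homozygous nude mice, drug as HCl salt in 0.9% saline, 5% DMSO/saline or lactate buffer (pH 4.0). Plasma total drug measured by HPLC at 75 or 100% of MTD (MTD from 1.33-fold dose steps, 6 mice). Noncompartmental analysis gave AUC, Cmax and t1/2.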

A short description of data set [3]: Solubility in culture medium in presence of 5% fetal calf serum. The data set is classed as physicochemical. The following applies: culture medium with 5% fetal calf serum.
The subject of data set [4] is HT-29. Description: Cytotoxicity against human HT29 cells under hypoxic conditions after 4 hrs. The following applies: HT-29, 4 h. The data set is classed as functional, cell-based.
A short description of data set [5]: Half life in CD1 mouse at 562 umol/kg, ip. It is filed as ADME, organism-based. The following applies: in vivo. Put shortly: as §1
The test system of data set [6] is HT-29. The experiment in a line: Ratio of IC50 for HT29 cells under oxic conditions to hypoxic conditions after 4 hrs. It is filed as functional, Homo sapiens.
In data set [7] the test system is HT-29. Description: Antitumor activity against human HT29 cells implanted in CD1 mouse assessed as clonogenic survival at 562 umol/kg, ip after 18 hrs relative to control. The data set is classed as functional. The method in brief:
(§2)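 HT29 xenografts in CD-1 homozygous nude mice; single i.p. dose of drug alone, formulated as the HCl salt in 0.9% saline, 5% DMSO/saline or lactate buffer (pH 4.0). Tumors excised 18 h later, dissociated to single-cell suspensions and plated. Clonogens/g of tumor counted; surviving fraction = treated/control clonogens/g.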

In data set [8] the test system is HT-29. The experiment in a line: Diffusion coefficient, D in HT29 multicellular layers. It is filed as ADME, cell-based. The following applies: human. The method in brief: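 HT29 multicellular layers were grown 3 days on collagen-coated Teflon membranes, equilibrated 60 min under 95% O2/5% CO2 at 37 °C, then placed in a diffusion chamber. Donor and receiver were sampled up to 5 h and assayed by HPLC. D came from fitting both profiles to a Fickian model with membrane and MCL in series, corrected by support-only Ds.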

Data set [9] has as its system SiHa. The experiment in a line: Ratio of IC50 for SiHa cells under oxic conditions to hypoxic conditions after 4 hrs. It is filed as functional, Homo sapiens.
The test system of the next data set is Mus musculus. Description: Toxicity in ip dosed CD1 mouse. It is filed as organism-based. To be noted: in vivo. The method in brief:
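MTD in CD-1 homozygous nude mice after single i.p. doses (HCl salts in saline, 5% DMSO/saline or lactate buffer pH 4.0), escalated in 1.33-fold increments. MTD taken as the highest dose causing no death, no body weight loss >15% and no other severe morbidity in any of 6 mice.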

The subject of data set [10] is HT-29. Description: Antitumor activity against human HT29 cells implanted in CD1 mouse at 562 umol/kg, ip administered 5 mins after irradiation by excision assay relative to radiation alone. The data set is classed as functional. The method in brief:
(§3)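 Hypoxic-cell excision assay in HT29 xenografts in CD-1 homozygous nude mice. Mice received 20 Gy γ radiation to sterilize oxic tumor cells, then a single i.p. drug dose (HCl salt in saline, 5% DMSO/saline or pH 4.0 lactate buffer) 5 min later. Tumors excised at 18 h and plated for clonogens/g. Log cell kill = log(clonogens/g, radiation only) − log(clonogens/g, radiation plus drug).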

A short description of data set [11]: AUC in CD1 mouse at 562 umol/kg, ip. The following applies: plasma. It is filed as ADME, organism-based. The method in brief:
as §1

Data set [12] concerns SiHa. The experiment in a line: Cytotoxicity against human SiHa cells under hypoxic conditions after 4 hrs. The data set is classed as functional, cell-based.
Data set [13] deals with HT-29. Description: Antitumor activity against human HT29 cells implanted in CD1 mouse assessed as clonogenic survival at 750 umol/kg, ip after 18 hrs relative to control. It is filed as functional. Put shortly: as §2
Data set [14] can be described thus: AUC in CD1 mouse at 750 umol/kg, ip. It is filed as ADME, organism-based. To be noted: plasma. The method in brief: as §1
The nature of data set [15]: Half life in CD1 mouse at 750 umol/kg, ip. The data set is classed as ADME, organism-based. The following applies: in vivo. Put shortly: as §1
Data set [16] relates to HT-29. Description: Antitumor activity against human HT29 cells implanted in CD1 mouse at 750 umol/kg, ip administered 5 mins after irradiation by excision assay relative to radiation alone. The data set is classed as functional. Put shortly:
as §3

A short description of data set [17]: Cmax in CD1 mouse at 750 umol/kg, ip. The data set is classed as ADME, organism-based. Details: dose 750 umol/kg, route intraperitoneal. The following applies: in vivo. Put shortly: as §1
The nature of data set [18]: Cmax in CD1 mouse at 237 umol/kg, ip. The data set is classed as ADME, organism-based. On the set-up: dose 237 umol/kg, route intraperitoneal. The following applies: in vivo. Put shortly:
as §1

Data set [19] in a line: Half life in CD1 mouse at 237 umol/kg, ip. The data set is classed as ADME, organism-based. The following applies: in vivo. Put shortly: as §1
Data set [20] in a line: AUC in CD1 mouse at 237 umol/kg, ip. The following applies: plasma. The data set is classed as ADME, organism-based. The method in brief: as §1
Data set [21] can be described thus: AUC in CD1 mouse at 421 umol/kg, ip. The data set is classed as ADME, organism-based. To be noted: plasma. Put shortly: as §1
Data set [22] is described as follows: Half life in CD1 mouse at 421 umol/kg, ip. The data set is classed as ADME, organism-based. To be noted: in vivo. The method in brief: as §1
A short description of data set [23]: Cmax in CD1 mouse at 421 umol/kg, ip. It is filed as ADME, organism-based. Details: dose 421 umol/kg, route intraperitoneal. To be noted: in vivo. The method in brief:
as §1

As usually defined, the Cmax is the maximum level reached in the sampled fluid or tissue. In general, solubility refers to how much of the substance goes into solution per volume. The term IC50 denotes the concentration that gives 50% inhibition. The low end stands for inhibition by little substance, the high end for a need for much substance. As a reminder, the half-life is how long it takes for the measured level to halve. High values mean slow loss, low ones fast loss. A word on the AUC: it is concentration integrated over time. A high value points to high exposure.

Bounds are passed on as bounds.

Turning to `[O-][n+]1nc(NCCN2CCOCC2)[n+]([O-])c2ccccc21`, the Activity in the data set with HT-29 [1] is 47.5 µM·h. Moreover, in [2], the Cmax was 160 µM. Besides, the solubility in [3] was greater than 49 mM. Besides, the IC50 with HT-29 [4] stood at 17.3 µM; in the data set on SiHa [12] it was 6600 nM. Besides, the half-life in data set [5] is 16.5 min. For the same molecule, the “Ratio IC50” value in the data set on HT-29 [6] is listed as 34; in the data set with SiHa [9], 44. Besides, the LCK with HT-29 [7] stood at 0.29; with HT-29 [10] it was 0.6. The same molecule displayed a D in the data set on HT-29 [8] of 3.63e-07 cm²/s. The MTD in the data set on Mus musculus came out at 562 µmol/kg. Moreover, in data set [11], the AUC was 105 µM·h.

Turning to `CCOc1ccc2c(c1)[n+]([O-])c(NCCN(C)C)n[n+]2[O-]`, in the data set on HT-29 [1], the Activity is 50.1 µM·h. In addition, the LCK is given as 0.09 in the data set with HT-29 [13] and 0.83 in the data set on HT-29 [16]. The solubility in [3] is greater than 50 mM. The half-inhibitory concentration (IC50) in the data set on HT-29 [4] amounted to 2.6 µM; with SiHa [12], 800 nM. Besides, the “Ratio IC50” value is listed as 121 in the data set on HT-29 [6] and 245 in the data set on SiHa [9]. Besides, the AUC in [14] is 82.3 µM·h. Moreover, the half-life in data set [15] amounted to 31.6 min. This molecule also showed an MTD in the data set with Mus musculus of 1000 µmol/kg. The Cmax in data set [17] is 85.7 µM.

`CCOc1ccc2c(c1)[n+]([O-])c(NCCN1CCCCC1)n[n+]2[O-]`: the Activity in the data set on HT-29 [1] amounted to 36.3 µM·h. This molecule had a Cmax in data set [18] of 9.8 µM. The molecule also showed a half-life in data set [19] of 40.1 min. Further, in [3], the solubility was greater than 49 mM. Besides, in data set [20], the AUC was 10.7 µM·h. For the same molecule, the IC50 with HT-29 [4] worked out at 2.2 µM; with SiHa [12], 1700 nM. Besides, the “Ratio IC50” value with HT-29 [6] is listed as 116; with SiHa [9] it was 169. The molecule further showed an MTD in the data set with Mus musculus of 316 µmol/kg.

On to `Cc1ccc2c(c1)[n+]([O-])c(NCCN1CCCCC1)n[n+]2[O-]`, for which the Activity in the data set on HT-29 [1] turned out to be 9.4 µM·h. In addition, in data set [18], the maximum concentration (Cmax) worked out at 14.9 µM. This molecule returned a half-life in data set [19] of 16.6 min. In data set [3], the solubility came to 45 mM. Moreover, in [20], the AUC was 13.8 µM·h. Also, the IC50 in the data set on HT-29 [4] is 4 µM; in the data set with SiHa [12] it was 2200 nM. In addition, the results for the “Ratio IC50” value in the data set with HT-29 [6] and in the data set on SiHa [9] were 58 and 75, respectively. For the same molecule, in the data set with HT-29 [8], the D came out at 7.49e-07 cm²/s. For the same molecule, the MTD with Mus musculus is 237 µmol/kg.

In the case of `Cc1ccc2c(c1)[n+]([O-])c(NCCN1C(C)CCCC1C)n[n+]2[O-]` (centres undefined), the Activity with HT-29 [1] was found to be 15.4 µM·h. In addition, in data set [21], the AUC is 18.3 µM·h. Moreover, the solubility in data set [3] is 48 mM. Further, the half-life in data set [22] was 19.1 min. In addition, the IC50 with HT-29 [4] is 2.8 µM; in the data set with SiHa [12], 800 nM. Also, the “Ratio IC50” value amounted to 126 with HT-29 [6] and 159 in the data set on SiHa [9]. Further, in the data set with HT-29 [8], the D stood at 9.45e-07 cm²/s. The same molecule registered a maximum concentration (Cmax) in data set [23] of 19.6 µM. This molecule returned an MTD with Mus musculus of 421 µmol/kg.

In the case of `COCCOc1ccc2c(c1)[n+]([O-])c(NCCN(C)C)n[n+]2[O-]`, in the data set with HT-29 [1], the Activity amounted to 51.8 µM·h. Moreover, the solubility in data set [3] is greater than 51 mM. The results for the IC50 in the data set on HT-29 [4] and with SiHa [12] were 5 µM and 1600 nM, respectively. In data set [5], this molecule gave a half-life of 44.9 min. In addition, the Ratio IC50 was 117 with HT-29 [6] and 401 in the data set with SiHa [9]. The LCK in the data set with HT-29 [7] is -0.08; in the data set on HT-29 [10] it was 0.3. The MTD with Mus musculus came out at 1330 µM/g. The molecule also showed an AUC in [11] of 257 µM·h.

As for `CN(C)CCNc1n[n+]([O-])c2ccc(C(C)(C)C)cc2[n+]1[O-]`, in the data set with HT-29 [1], the Activity stood at 11.4 µM·h. In addition, the AUC in data set [21] is 9.73 µM·h. The solubility in data set [3] was 38 mM. In [22], this molecule showed a half-life of 12.5 min. For the same molecule, the half-maximal inhibitory concentration (IC50) with HT-29 [4] is 3.7 µM; in the data set with SiHa [12], 1100 nM. Moreover, the “Ratio IC50” value in the data set with HT-29 [6] amounted to 99; in the data set on SiHa [9] it was 78. This molecule registered a D with HT-29 [8] of 8.63e-07 cm²/s. Also, in data set [23], the maximum concentration (Cmax) turned out to be 16.1 µM. Also, in the data set on Mus musculus, the MTD was 421 µmol/kg.
